Tests used:
[1] = Neuroprotective activity in oligomeric amyloid beta peptide-induced human MC65 cells assessed as cell viability by MTT assay; assay type: functional, cell-based
In short: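 Protection against Aβ oligomer-induced toxicity in MC65 cells, reported as EC50 (median effective concentration).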

[2] = Cytotoxicity against human MC65 cells by MTT assay; assay type: cell-based; details: read-out: TC50 (the source's name)
In short: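 MC65 cells kept with tetracycline in the medium to suppress C99 production, so the cells survive and compound toxicity alone is measured. Reported as TC50 (median toxic concentration).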

[3] = Drug uptake in CD1 mouse brain at 5 mg/kg, po daily for 75 days; assay type: ADME, organism-based; design: dose 5 mg/kg, route oral; details: read-out: Drug uptake
In short: (§1)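 CD1 mice received 5 mg/Kg by oral gavage once daily for 75 days (four treated, two untreated). Compound in tissues and plasma was quantified by a previously reported procedure and expressed in µM as mean ± standard deviation (n = 4).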

Mus musculus [4] = assay: Toxicity in CD1 mouse assessed as effect on alanine transaminase activity at 5 mg/kg, po daily for 75 days; assay type: organism-based; design: dose 5 mg/kg, route oral; details: in vivo, 1800 h
In short: (§2)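 After 75 days of daily oral gavage at 5 mg/kg, mice were sacrificed and blood was drawn from the heart into a heparinized syringe. Plasma was separated at once by centrifugation at 10,000 x g for 5 min. ALT and AST activities were measured with a commercial kit and compared between control and treated mice.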

Mus musculus [5] = assay: Toxicity in CD1 mouse assessed as effect on locomotion at 5 mg/kg, po daily for 75 days by Versamax chamber test; assay type: organism-based; design: dose 5 mg/kg, route oral; details: in vivo, 1800 h
In short: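 After 75 days of daily 5 mg/Kg oral gavage, control and treated mice were acclimatized for 15 min in a Versamax chamber, then their movements were monitored. Measures were clockwise and counter-clockwise activity, total distance, rest time, and vertical and horizontal activity, compared against control.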

Mus musculus [6] = assay: Toxicity in CD1 mouse assessed as effect on aspartate aminotransferase activity at 5 mg/kg, po daily for 75 days; assay type: organism-based; design: dose 5 mg/kg, route oral; details: in vivo, 1800 h; in short: as §2
[7] = Drug uptake in CD1 mouse plasma at 5 mg/kg, po daily for 75 days; assay type: ADME, organism-based; design: dose 5 mg/kg, route oral; in short: as §1
Lung = assay: Drug uptake in CD1 mouse lung at 5 mg/kg, po daily for 75 days; assay type: ADME, organism-based; design: dose 5 mg/kg, route oral; details: in vivo, 1800 h; in short: as §1
[8] = Drug uptake in CD1 mouse pancreas at 5 mg/kg, po daily for 75 days; assay type: ADME, organism-based; design: dose 5 mg/kg, route oral; details: read-out: Drug uptake; in short: as §1
[9] = Drug uptake in CD1 mouse liver at 5 mg/kg, po daily for 75 days; assay type: ADME, organism-based; design: dose 5 mg/kg, route oral; details: read-out: Drug uptake; in short: as §1
[10] = Drug uptake in CD1 mouse kidney at 5 mg/kg, po daily for 75 days; assay type: ADME, organism-based; design: dose 5 mg/kg, route oral; details: read-out: Drug uptake; in short: as §1

| SMILES | EC50 [1] | CC50 [2] | further results |
| --- | --- | --- | --- |
| COc1cc(NCCCN)c2nccc(C)c2c1 | 17.6 µM | > 50 µM | – |
| COc1cc(NCc2ccc(O)cc2)c2nccc(C)c2c1 | 2.62 µM | 20.5 µM | – |
| COc1cc(NCc2nccs2)c2nccc(C)c2c1Oc1cccc(C(F)(F)F)c1 | 2.39 µM | 20.3 µM | – |
| COc1cc(NCc2ccc(O)cc2)c2nccc(C)c2c1Oc1cccc(C(F)(F)F)c1 | 0.12 µM | 1.38 µM | concentration at 1800 h [3]: 24.4 µM; Activity (Mus musculus [4]): Non-toxic; Activity (Mus musculus [5]): Non-toxic; Activity (Mus musculus [6]): Non-toxic; concentration at 1800 h [7]: 4.5 µM; Drug uptake (Lung): NotTraceable; concentration at 1800 h [8]: 26.5 µM; concentration at 1800 h [9]: 7.1 µM; concentration at 1800 h [10]: 16.1 µM |
| COc1cc(CNc2cc(OC)c(Oc3cccc(C(F)(F)F)c3)c3c(C)ccnc23)cc(OC)c1O | 0.48 µM | 2.91 µM | – |
| COc1cc(NCc2cc3ccccc3o2)c2nccc(C)c2c1Oc1cccc(C(F)(F)F)c1 | 0.46 µM | > 50 µM | – |
| COc1cc(NCc2ccc(-c3ccccc3)s2)c2nccc(C)c2c1Oc1cccc(C(F)(F)F)c1 | 0.39 µM | 14.5 µM | – |
| COc1cc(NCc2cccc3cccnc23)c2nccc(C)c2c1Oc1cccc(C(F)(F)F)c1 | 0.19 µM | > 50 µM | – |
| COc1cc(NCCC(N)=O)c2nccc(C)c2c1Oc1cccc(C(F)(F)F)c1 | 0.5 µM | > 50 µM | – |
| COc1cc(NC(=O)c2ccco2)c2nccc(C)c2c1Oc1cccc(C(F)(F)F)c1 | 3.47 µM | > 50 µM | – |
| Cc1ccnc2c(NCc3ccc(O)cc3)cc(O)c(Oc3cccc(C(F)(F)F)c3)c12 | – | 3.31 µM | – |
| COc1cc(NCCCN)c2nccc(C)c2c1Oc1cccc(F)c1 | 0.6 µM | 7.28 µM | – |
| COc1cc(NCc2ccc(O)cc2)c2nccc(C)c2c1Oc1cccc(F)c1 | 0.7 µM | 2.6 µM | – |
| COc1cc(NCCCN)c2nccc(C)c2c1Oc1ccccc1 | 0.42 µM | 8.16 µM | – |
| COc1cc(NCc2ccc(O)cc2)c2nccc(C)c2c1Oc1ccccc1 | 0.53 µM | 4.01 µM | – |
| COc1cc(NCCCN)c2nccc(C)c2c1Oc1cccc(C(F)(F)F)c1 | 0.15 µM | 2.1 µM | – |

Source: ChEMBL document CHEMBL3352531, “Syntheses, neural protective activities, and inhibition of glycogen synthase kinase-3β of substituted quinolines” (Bioorg Med Chem Lett, 2014)
